Insulin prom up = MIN6 insulin promoter up-regulation; MIN6 insulin promoter-GFP reporter, high-content imaging; hits give high values; z-score at 5 µM; 190,000 compounds, 0.3% hits; AID 1625;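 active means z-score above 3 at 5 µM with at least 500 cells counted in the well; inconclusive means wells under 500 cells, flagged as cytotoxic or low count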
Tb hexokinase = blocks Trypanosoma brucei hexokinase 1 activity; recombinant TbHK1, G6PDH-coupled NADH A340; inhibition, % at 10 µM; 220,000 compounds, 0.11% hits;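 active means inhibition of 50% or more in the single-dose primary screen; inactive means inhibition below 50%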
MT stabilize HCS = stabilizes microtubules in HeLa cells | AID 2205 | % tubulin-high responders, % at 10 µM | HeLa tubulin immunostaining HCS, 24 h; share of cells brighter than vehicle mean+2SD | 200,000 compounds, 0.83% hits;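 active means plate Z-score above 3 for both tubulin-high and condensed-nucleus cell shares, with cell loss under 80%, at 10 µM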;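 further: anti alpha tubulin signal scored within the nucleus-defined area of each cell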
b-catenin transl = beta-catenin nuclear translocation modulation; HeLa beta-catenin nuclear translocation, immunofluorescence imaging; nuclear translocation activity, % at 5 µM; 190,000 compounds, 0.3% hits;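 active means nuclear translocation activity above 50% at 5 µM, with a well cell count of 50 or more; inconclusive means wells under 50 cells across six images, flagged as toxic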;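 further: per-cell ratio of nuclear to cytoplasmic median beta-catenin stain intensity; plate controls were DMSO negative control for no effect and GSK-3 inhibitor IX positive control for full effect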
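Assay system: human HeLa cells, native beta-catenin; doses: 5 µM primary, 0.02–20 µM confirmation; incubation: compound treatment 24 h, 37°C, 5% CO2; technique: fluorescence imaging of beta-catenin antibody stain plus DAPI; measure: % activation, nuclear-to-cytoplasmic median beta-catenin signal ratio per cell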
Autophagy mod = autophagy modulation, high-content screen; calls only at 10 µM (by protocol); MEF GFP-LC3 puncta imaging; test concentration mostly 10 µM; 190,000 compounds, 0.98% hits;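 active means percentage of spot-positive cells more than 3 SD above its plate mean, without a fluorescence outlier flag or 80% toxicity; inconclusive means no clear call, values can overlap the other calls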;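 further: spot-positive cell cutoff set from DMSO-treated cells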
* hit, by the source's call; i = inactive; ? = inconclusive; · = no result given; + = active, no number. An excerpt weighted towards active compounds, which were near 1.9% of everything screened.

SMILES	Insulin prom up	Tb hexokinase	MT stabilize HCS	b-catenin transl	Autophagy mod
CCOc1ccc(C(=O)N/N=C/c2cc([N+](=O)[O-])cs2)cc1	0.08	-11.6	2.7	-0.2	i
N#Cc1cn(-c2ccccc2)nc1C(=O)c1ccccc1	·	-8.4	2.0	62.5*	i
CCN(CC)c1nc(C#N)cc(-c2ccc(OC)cc2)n1	-0.51	-0.3	63.2*	-5.5	i
COc1ccc(-c2ccc(C#N)c(SCC(=O)Nc3sc4c(c3C#N)CCC4)n2)cc1OC	-0.48	-28.7	8.3	·	+
CCN(CC)c1ccc2c(Cl)c(Br)c(=O)oc2c1	·	3.8	16.2	·	+
COc1ccc(-c2nnn(CC(=O)N3CCN(c4ccccc4OC)CC3)n2)cc1	·	-1.4	2.9	0.1	+
CCOc1ccc(S(=O)(=O)N2c3ccccc3CC2C)cc1 (configuration not stated)	?	29.5	16.7*	162.6*	+
N#Cc1cccc(NC(=O)CSc2ccc3c4c(cccc24)C(=O)c2ccccc2-3)c1	·	35.9	5.9	-4.4	+
Cc1nc(CCNC(=O)c2cc(COc3ccc(F)cc3Cl)on2)sc1C	0.07	-6.2	·	0.7	·
O=C(N/N=C/c1cccc(O)c1)NC1CCCCC1	-1.78	-1.7	2.2	0.3	i
Cc1ccc2[nH]c(C)cc(=S)c2c1	1.75	-10.1	23.1*	1.9	i
Cc1cc(C(F)(F)F)n(-c2nc(C(=O)N/N=C/c3ccc(F)cc3)cs2)n1	·	-4.6	49.1*	·	i
O=C1N/C(=N\N=C\c2cccs2)SC1Cc1ccc(Cl)cc1Cl (configuration not stated)	0.14	-31.5	11.5	5.0	i
Cc1nc2ccc(NC(=O)Cc3c(F)cccc3Cl)cc2s1	-0.26	-4.0	·	0.1	·
CCC1=NN(C(=O)Cc2ccc([N+](=O)[O-])cc2)C(O)(C(C)(C)C)C1 (configuration not stated)	-0.2	1.7	1.9	-0.7	+
CN(C)S(=O)(=O)c1cccc(-n2sc3ccccc3c2=O)c1	-0.12	85.9*	10.0	-2.3	i
O=S(=O)(Nc1ccc2c(c1)nc1n2CCN(Cc2ccccc2)C1)c1ccccc1	·	4.0	5.5	0.1	i
CSc1ccc(S(=O)(=O)NCCCOC(C)C)cc1	-0.27	-5.9	1.8	0.4	i
O=C(Cc1n[nH]c(=O)c2ccccc12)OCC(=O)c1ccc2c(c1)OCCO2	-0.68	2.1	20.7*	18.1	i
CCN1CCN(CCCOc2ccccc2-c2ccccc2)CC1	-0.32	13.6	5.8	-1.1	i
COc1cc(Cn2c(-c3nonc3N)nc3ccccc32)ccc1C	-0.99	-14.9	15.4	·	+
Oc1c(N=Nc2ccccn2)ccc2ccccc12	?	4.7	3.2	6.6	+
Cn1ncc2c1ncn1nc(CCc3ccccc3)nc21	3.58*	1.9	3.0	-1.1	i
COc1ccc(/C=N/NC(=O)c2c(C)nc3ccc(Br)cn23)cc1OC	0.09	-71.7	·	-1.4	·
O=C1N/C(=N\N=C\c2cccs2)SC1Cc1cccc(Cl)c1Cl (configuration not stated)	0.4	-27.8	13.0	60.0*	i
SMILES	Insulin prom up	Tb hexokinase	MT stabilize HCS	b-catenin transl	Autophagy mod
COC(=O)c1c(C(=O)OC)c(-c2ccc(Cl)cc2)n2c1CS(=O)(=O)C2	-0.52	10.0	2.2	-0.7	i
c1ccc(COc2ccc(OCCCCN3CCCCC3)cc2)cc1	-1.91	2.9	0.9	·	+
Cc1cc(C)cc(C(=O)NCC(=O)OCC(=O)Nc2cccnc2Cl)c1	0.19	-0.7	5.2	2.3	i
CCN1/C(=C2\OC(=S)N(C)C2=O)Sc2ccccc21	1.69	-8.7	4.2	-0.8	+
CCC1Oc2ccccc2N(CC(=O)NCCc2ccc(OC)c(OC)c2)C1=O (configuration not stated)	·	1.1	3.8	-4.9	i
COc1ccc(N(C(=O)c2ccco2)S(=O)(=O)c2cccs2)cc1	-0.13	5.4	3.5	-2.8	i
CC(/C=N/NC(=O)c1n[nH]c2c1CCC2)=C\c1ccccc1	-0.97	-15.9	10.5	214.7*	+
Cc1ccccc1NS(=O)(=O)c1ccc(OCC(=O)NCc2cccnc2)cc1	-0.26	2.5	3.7	1.2	+
CCc1ccc(/C=N/NC(=O)c2cc(C3CC3)nc3ccc(Br)cc23)s1	-0.82	-26.8	20.0*	-1.5	i
CCC(=O)NC1(C(F)(F)F)C(=O)Nc2c1c(=O)[nH]c(=O)n2CC(C)C (configuration not stated)	-0.21	-9.0	·	-0.6	·
CCN(CC)S(=O)(=O)c1ccc(C)c(NC(=S)N2CCN(Cc3ccc4c(c3)OCO4)CC2)c1	-0.29	7.0	7.3	1.9	i
CC/C(C)=N/Oc1nc(C)cc(C)n1	0.62	-9.5	·	0.2	·
O=C(Nc1ncc2c(n1)-c1ccccc1CC2)c1cccc(Cl)c1	·	6.4	43.9*	·	i
Cc1c([N+](=O)[O-])c(C/C=N/O)nn1C	0.9	-7.6	·	0.8	·
COCCN1C(=O)/C(=C/c2ccc(N3CCCC3)cc2C)SC1=S	·	4.1	5.6	17.6	+
c1ccc(CCNc2ccnc3cc4ccccc4cc23)cc1	0.77	5.1	30.9*	2.2	i
Cc1cc(=O)[nH]c(-c2ccc(C(F)(F)F)cc2)n1	·	-2.2	·	-0.7	·
Cc1cc(=O)[nH]c(SCC(=O)Nc2nnc(CC(C)C)s2)n1	-0.29	-0.9	2.9	·	i
O=C(N/N=C/c1cccs1)c1n[nH]c2c1CCCC2	·	-44.3	·	0.2	·
COc1ccc(Br)cc1CNC(=O)CCNC(=O)Cn1ccc2ccccc2c1=O	-0.26	-6.5	4.8	-1.5	i
CCOc1ccc(-c2nnn(CC(=O)c3cc(OC)ccc3OC)n2)cc1	·	37.6	50.2*	0.9	i
CCOc1cc(N2CCCC2)ccc1[N+](=O)[O-]	0.44	-10.3	2.4	0.7	i
CCOc1ccc(NC(=S)NNc2ccnc3cc(Cl)ccc23)cc1	-2.53	-4.6	1.6	1.8	i
Cc1ccc(Cn2cc(/C=N/Nc3ccc([N+](=O)[O-])cn3)c3ccccc32)cc1	2.34	-13.1	4.0	1.3	+
O=C(NC1(N2CCOCC2)CC1)c1ccc(Cl)cc1	0.65	-8.6	·	-0.4	·
SMILES	Insulin prom up	Tb hexokinase	MT stabilize HCS	b-catenin transl	Autophagy mod
O=c1ccc(NS(=O)(=O)c2ccccc2)cn1Cc1ccc(Cl)c(Cl)c1	4.35*	-3.6	1.8	-0.9	i
COc1cc(S(=O)(=O)N(Cc2ccco2)C2CCCC2)ccc1-n1cnnn1	0.97	2.7	2.9	-2.5	i
FC(F)(F)c1ccc2c(c1)N1CCCC1CN2 (configuration not stated)	0.91	-15.5	6.7	1.2	+
CC(C)=NNc1nc2c(c(=O)n(C)c(=O)n2C)n1CCc1ccccc1	4.22*	-4.9	3.2	0.2	i
COC(=O)C1=C(NC(=O)c2ccc(Br)cc2)CCS1	-0.43	0.2	1.2	-2.3	i
CC(C(=O)NC1CCCCC1)N1CCN(C)CC1 (configuration not stated)	0.42	-6.8	·	-1.3	·

Source: PubChem BioAssay (several laboratories)
